From ChEMBL document CHEMBL4609978, “Synthesis and evaluation of 2'-dihalo ribonucleotide prodrugs with activity against hepatitis C virus” (Bioorg Med Chem, 2020)

Test system: not listed separately
Experiment: Cytotoxicity against human HuH7 cells assessed as reduction in cell viability
Assay type: cell-based, Huh-7
Details: read-out: TD50 (the source's name)

Question: Which CC50 does the source give for `CC(C)OC(=O)[C@H](C)N[P@](=O)(OC[C@H]1O[C@@H](n2ccc(=O)[nH]c2=O)C(Cl)(Cl)[C@@H]1O)Oc1ccccc1` here?
Answer: > 100000 nM

Question: For `CC(C)OC(=O)[C@H](C)N[P@](=O)(OC[C@H]1O[C@@H](n2ccc(=O)[nH]c2=O)[C@@](F)(Cl)[C@@H]1O)Oc1ccccc1`, which CC50 is on record?
Answer: 11000 nM

Test system: Hepatitis C virus
Experiment: Antiviral activity against HCV genotype 1b Con1 infected in human HuH7 replicon cells assessed as inhibition of viral replication after 3 days by luciferase reporter gene assay
Assay type: functional, organism-based, Hepacivirus hominis
Details: subtype 1b Con1, Huh-7, 72 h
Method in brief: (§1)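 Stable subgenomic replicon cell lines (genotype 1a-H77 or 1b-Con1) carrying a luciferase reporter; compounds added in DMEM with 5% FBS, cells incubated 3 days with or without compound, then lysed and luciferase activity read; EC50 from nonlinear regression fit to 4-parameter logistic equation.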

Question: For `CC(C)OC(=O)[C@H](C)N[P@](=O)(OC[C@H]1O[C@@H](n2ccc(=O)[nH]c2=O)C(Cl)(Cl)[C@@H]1O)Oc1ccccc1`, which EC50 is on record?
Answer: 48 nM

Question: For `CC(C)OC(=O)[C@H](C)N[P@](=O)(OC[C@H]1O[C@@H](n2ccc(=O)[nH]c2=O)[C@@](F)(Cl)[C@@H]1O)Oc1ccccc1`, which EC50 is on record?
Answer: 61 nM

Test system: Hepatitis C virus
Experiment: Potency index, ratio of sofosbuvir EC50 to compound EC50 for HCV genotype 1a H77 infected in human HuH7 replicon cells assessed as inhibition of viral replication after 3 days by luciferase reporter gene assay
Assay type: functional, Hepacivirus hominis, subtype 1a H77, Huh-7
Details: not given
Method in brief: (§2)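 Stable subgenomic luciferase-reporter replicon Huh-7 lines, genotype 1a-H77 or 1b-Con1. Test compound and sofosbuvir comparator each run in DMEM with 5% FBS for 3 days. Cells lysed and luciferase activity read. EC50 obtained by nonlinear regression to a 4-parameter logistic equation. Index is sofosbuvir EC50 divided by compound EC50, both from this assay.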

Question: For `CC(C)OC(=O)[C@H](C)N[P@](=O)(OC[C@H]1O[C@@H](n2ccc(=O)[nH]c2=O)C(Cl)(Cl)[C@@H]1O)Oc1ccccc1`, which “Ratio EC50” value is on record?
Answer: 3 - 4

Question: With `CC(C)OC(=O)[C@H](C)N[P@](=O)(OC[C@H]1O[C@@H](n2ccc(=O)[nH]c2=O)[C@@](F)(Cl)[C@@H]1O)Oc1ccccc1` as the molecule, how does the “Ratio EC50” value read?
Answer: 3 - 4

Test system: Hepatitis C virus
Experiment: Potency index, ratio of sofosbuvir EC50 to compound EC50 for HCV genotype 1b Con1 infected in human HuH7 replicon cells assessed as inhibition of viral replication after 3 days by luciferase reporter gene assay
Assay type: functional, Hepacivirus hominis, subtype 1b Con1, Huh-7
Details: not given
Method in brief: as §2

Question: Which “Ratio EC50” value does the source give for `CC(C)OC(=O)[C@H](C)N[P@](=O)(OC[C@H]1O[C@@H](n2ccc(=O)[nH]c2=O)C(Cl)(Cl)[C@@H]1O)Oc1ccccc1` here?
Answer: 3 - 4

Question: Which “Ratio EC50” value does the source give for `CC(C)OC(=O)[C@H](C)N[P@](=O)(OC[C@H]1O[C@@H](n2ccc(=O)[nH]c2=O)[C@@](F)(Cl)[C@@H]1O)Oc1ccccc1` here?
Answer: 3 - 4

Test system: Hepatitis C virus
Experiment: Antiviral activity against HCV genotype 1a H77 infected in human HuH7 replicon cells assessed as inhibition of viral replication after 3 days by luciferase reporter gene assay
Assay type: functional, organism-based, Hepacivirus hominis
Details: subtype 1a H77, Huh-7, 72 h
Method in brief: as §1

Question: Which EC50 does the source give for `CC(C)OC(=O)[C@H](C)N[P@](=O)(OC[C@H]1O[C@@H](n2ccc(=O)[nH]c2=O)C(Cl)(Cl)[C@@H]1O)Oc1ccccc1` here?
Answer: 43 nM

Question: Which EC50 does the source give for `CC(C)OC(=O)[C@H](C)N[P@](=O)(OC[C@H]1O[C@@H](n2ccc(=O)[nH]c2=O)[C@@](F)(Cl)[C@@H]1O)Oc1ccccc1` here?
Answer: 53 nM
